Results on twelve compounds are retold here after ChEMBL document CHEMBL1129280, “3-Benzisothiazolylpiperazine derivatives as potential atypical antipsychotic agents” (J Med Chem, 1996).

For assay [1], the system named is Rattus norvegicus. Nature of the assay: Dose (administered orally) inhibiting apomorphine-induced stereotypy in rats. In kind it is functional. The following applies: po. A digest of the protocol:
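Rats dosed orally with vehicle or compound and observed in clear cages; apomorphine HCl 0.75 mg/kg sc given 3 h later. Stereotypy rated blind on a 0–4 scale starting 10 min after apomorphine, every 10 min, five ratings in all.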

The test system of assay [2] is Rattus norvegicus. Nature of the assay: Dose inhibiting conditioned avoidance response in rats after oral administration. In kind it is functional. A digest of the protocol:
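Each test day, 30 predrug avoidance trials in the morning; in the afternoon, oral compound or vehicle, then 30 more trials starting 120 min later. Predrug and postdrug avoidances compared by repeated-measures ANOVA with Newman-Keuls test; ID50 from linear regression of dose-response data.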

Assay [3] deals with Rattus norvegicus. Briefly: Dose inducing catalepsy in rats after oral administration. In kind it is functional. In outline: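 Oral dose of compound or vehicle; rats tested 120 and 180 min later with forepaws on a horizontal bar (9 mm diameter, 10 cm high). Latency to climb down recorded, 90 s maximum, score averaged over two trials; 20 s mean immobility was the catalepsy criterion. ED20s dose extrapolated by linear regression.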

Assay [4] deals with Rattus norvegicus. Briefly: Dose (administered orally) inhibiting amphetamine-induced locomotor behavior in rats. In kind it is functional. The following applies: po.
In assay [5] the test system is Rattus norvegicus. Briefly: Dose (administered orally) inhibiting spontaneous locomotor behavior in rats. The following applies: po. In kind it is functional. A digest of the protocol:
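At the start of the 12 h dark cycle, rats were dosed orally with vehicle or compound and placed at once in unfamiliar activity chambers. Horizontal locomotion recorded over 4 h.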

Assay [6] concerns the target T1, Adrenergic receptor alpha-1 (Rattus norvegicus, UniProt P15823+P23944+P43140).
T1 sequence (P15823 whole entry): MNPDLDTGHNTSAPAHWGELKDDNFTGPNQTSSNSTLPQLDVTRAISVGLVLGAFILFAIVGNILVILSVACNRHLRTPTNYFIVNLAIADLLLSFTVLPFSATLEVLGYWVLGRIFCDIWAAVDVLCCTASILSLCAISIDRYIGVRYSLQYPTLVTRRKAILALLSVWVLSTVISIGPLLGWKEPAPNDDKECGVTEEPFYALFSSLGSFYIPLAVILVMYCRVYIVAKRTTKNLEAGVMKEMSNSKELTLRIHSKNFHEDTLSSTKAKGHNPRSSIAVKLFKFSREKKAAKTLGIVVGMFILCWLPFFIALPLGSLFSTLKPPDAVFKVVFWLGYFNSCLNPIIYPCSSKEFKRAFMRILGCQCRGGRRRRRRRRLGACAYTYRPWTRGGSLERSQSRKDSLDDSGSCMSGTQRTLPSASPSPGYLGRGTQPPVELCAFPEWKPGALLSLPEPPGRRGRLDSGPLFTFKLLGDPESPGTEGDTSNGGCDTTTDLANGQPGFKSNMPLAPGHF
T1 sequence (P23944 whole entry): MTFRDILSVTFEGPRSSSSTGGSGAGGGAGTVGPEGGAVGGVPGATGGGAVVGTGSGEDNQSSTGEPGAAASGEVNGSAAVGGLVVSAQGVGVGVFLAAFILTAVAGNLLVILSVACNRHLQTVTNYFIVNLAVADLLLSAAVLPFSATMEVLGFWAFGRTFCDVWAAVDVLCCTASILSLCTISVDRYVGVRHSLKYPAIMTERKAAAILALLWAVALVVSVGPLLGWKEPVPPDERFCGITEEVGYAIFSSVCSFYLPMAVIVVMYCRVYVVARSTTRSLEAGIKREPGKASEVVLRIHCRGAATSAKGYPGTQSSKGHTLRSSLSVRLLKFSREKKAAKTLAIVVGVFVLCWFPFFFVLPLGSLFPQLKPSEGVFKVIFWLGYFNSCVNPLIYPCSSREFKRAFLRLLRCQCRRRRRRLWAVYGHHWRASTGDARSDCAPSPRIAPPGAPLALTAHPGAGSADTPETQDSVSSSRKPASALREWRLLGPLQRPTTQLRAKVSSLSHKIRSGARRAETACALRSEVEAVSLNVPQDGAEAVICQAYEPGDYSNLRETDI
T1 sequence (P43140 whole entry): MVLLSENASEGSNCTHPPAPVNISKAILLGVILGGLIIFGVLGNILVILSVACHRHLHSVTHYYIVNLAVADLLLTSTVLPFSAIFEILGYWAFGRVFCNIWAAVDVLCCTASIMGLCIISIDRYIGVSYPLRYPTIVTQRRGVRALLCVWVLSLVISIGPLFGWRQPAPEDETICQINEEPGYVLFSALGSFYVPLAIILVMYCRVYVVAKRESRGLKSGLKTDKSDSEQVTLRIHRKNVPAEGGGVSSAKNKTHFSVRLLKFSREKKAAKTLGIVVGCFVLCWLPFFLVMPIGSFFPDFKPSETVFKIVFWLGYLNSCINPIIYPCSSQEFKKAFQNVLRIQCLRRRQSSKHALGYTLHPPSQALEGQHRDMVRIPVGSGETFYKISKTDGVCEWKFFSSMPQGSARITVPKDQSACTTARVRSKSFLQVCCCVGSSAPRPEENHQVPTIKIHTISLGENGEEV
Briefly: Displacement of [3H]prazosin from rat brain Alpha-1 adrenergic receptor. (Loss of bound radioactivity is the signal in a displacement assay; it reports binding, not function.)

The target of assay [7] is T1, Adrenergic receptor alpha-1. Nature of the assay: Displacement of [3H]prazosin from Alpha-1 adrenergic receptor in rat brain. The class given is tissue-based.

As for `Oc1nc2ccc(CCN3CCN(c4nsc5ccccc45)CC3)cc2s1`, the ED50 (usually the midpoint of the dose-response relation) is 23.8 mg/kg in assay [1]; 12.3 mg/kg in assay [2]; > 56 mg/kg in assay [3]; 2.7 mg/kg in assay [4]; 2.7 mg/kg in assay [5]. Also, the “Log Ki” value in assay [6] was -8.63. Also, in assay [7], the Ki (as a rule, the dissociation constant of the complex between target and ligand, obtained from inhibition or displacement) is on record as 2.3 nM.
As for `CCN1C(=O)Cc2cc(CCN3CCN(c4nsc5ccccc45)CC3)ccc21`, the ED50 in assay [1] amounted to 4.7 mg/kg; in assay [2], 1.8 mg/kg; in assay [3] it was 10 mg/kg; in assay [4], 1.1 mg/kg; in assay [5] it was 2.1 mg/kg. Further, the “Log Ki” value in assay [6] was -8.35. The Ki in assay [7] is recorded as 4.5 nM.
Turning to `O=C1Cc2cc(CCN3CCN(c4nsc5ccccc45)CC3)c(F)cc2N1`, the 50% effective dose (ED50) was determined as 9.1 mg/kg in assay [1]; 9 mg/kg in assay [2]; 17.8 mg/kg in assay [3]; 1 mg/kg in assay [4]; 3.1 mg/kg in assay [5]. In addition, the “Log Ki” value in assay [6] was -8.19. Also, in assay [7], the Ki was found to be 6.5 nM.
Turning to `Oc1nc2ccc(CCN3CCN(c4nsc5ccccc45)CC3)cc2o1`, the ED50 in assay [1] was 21.6 mg/kg; in assay [2], 17.8 mg/kg; in assay [3], > 32 mg/kg; in assay [4] it was 4.2 mg/kg; in assay [5] it was 9.8 mg/kg. Moreover, in assay [6], the “Log Ki” value is given as -8.38. The compound also came in with a Ki in assay [7] of 4.2 nM.
As to `O=C1Nc2ccc(CCN3CCN(c4nsc5ccccc45)CC3)cc2C12CCCC2`, the results for the ED50 in assay [1], in assay [3] and in assay [4] were 9 mg/kg, 32 mg/kg and 5.8 mg/kg, respectively. Besides, the “Log Ki” value in assay [6] is given as -8.29. In assay [7], this compound came in with an inhibition constant (Ki) of 5.1 nM.
`O=C1Cc2cc(CCN3CCN(c4nsc5ccccc45)CC3)ccc2N1`: the ED50 in assay [1] amounted to 8.4 mg/kg; in assay [2], 6.7 mg/kg; in assay [3], 18.8 mg/kg; in assay [4], 1.4 mg/kg; in assay [5], 8.5 mg/kg. Besides, the “Log Ki” value in assay [6] is reported as -8.52. The Ki in assay [7] is given as 3 nM.
As for `CC1(C)C(=O)Nc2ccc(CCN3CCN(c4nsc5ccccc45)CC3)cc21`, the ED50 in assay [1] was determined as 10 mg/kg; in assay [2] it was 2.6 mg/kg; in assay [3], 17.8 mg/kg; in assay [4] it was 2.3 mg/kg; in assay [5], 10.7 mg/kg. The “Log Ki” value in assay [6] is -8.68. Besides, the Ki in assay [7] turned out to be 2.1 nM.
As to `CN1CCN(C2=Nc3cc(Cl)ccc3Nc3ccccc32)CC1` [CLOZAPINE], the ED50 in assay [1] is > 32 mg/kg; in assay [2], > 17.8 mg/kg; in assay [3], > 32 mg/kg; in assay [4], 12.8 mg/kg; in assay [5], 8.18 mg/kg.
On to `O=C(CCCN1CCC(O)(c2ccc(Cl)cc2)CC1)c1ccc(F)cc1` [HALOPERIDOL], for which the 50% effective dose (ED50) in assay [1] is 0.25 mg/kg; in assay [2], 0.93 mg/kg; in assay [3], 0.79 mg/kg; in assay [4] it was 0.14 mg/kg; in assay [5], 0.68 mg/kg.
In the case of `Cc1nc2n(c(=O)c1CCN1CCC(c3noc4cc(F)ccc34)CC1)CCCC2` [RISPERIDONE], the ED50 amounted to 1.8 mg/kg in assay [1]; 1.6 mg/kg in assay [2]; 5.7 mg/kg in assay [3]; 0.44 mg/kg in assay [4]; 1.2 mg/kg in assay [5].
Take `O=C1CC2(CCCC2)CC(=O)N1CCCCN1CCN(c2nsc3ccccc23)CC1` [TIOSPIRONE]: the ED50 in assay [1] was 18.8 mg/kg; in assay [2], 11.7 mg/kg; in assay [3], 20.1 mg/kg; in assay [4] it was 4.8 mg/kg; in assay [5], 15.5 mg/kg. In addition, in assay [6], the “Log Ki” value is -8.83. This compound came in with a Ki in assay [7] of 1.5 nM.
For `O=C1Cc2cc(CCN3CCN(c4nsc5ccccc45)CC3)c(Cl)cc2N1` [ZIPRASIDONE], the ED50 is 2.4 mg/kg in assay [1]; 2.6 mg/kg in assay [2]; 12.1 mg/kg in assay [3]; 1.5 mg/kg in assay [4]; 8.9 mg/kg in assay [5]. Also, the “Log Ki” value in assay [6] is given as -7.98. Moreover, the inhibition constant (Ki) in assay [7] amounted to 11 nM.
